Consider three molecules from publication PMC3182458 (Bioorganic & medicinal chemistry letters, 2008).

One series concerns the target human mGluR4 (Homo sapiens, UniProt Q14833). It counts as cell-based.
For series [1] the following is noted: cited from earlier work.
In the next series the target is rat mGluR1 (Rattus norvegicus, UniProt P23385). The experiment in a line: calcium fluorescence counterscreen in rat mGluR1/BHK cells. It counts as cell-based. The method in brief: (§1)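 Calcium mobilization in rat receptor lines: mGluR1/BHK plated at 20,000 cells/well, mGluR5/HEK at 15,000 cells/well, in DMEM with 10% dialyzed FBS and 20 mM HEPES. […] Test compound run as a 10-point curve from 30 µM final, 1:3 dilutions. Maximum fluorescence of the EC20 and EC80 peaks is expressed versus control.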
rat mGluR1, sequence (P23385 19-1199): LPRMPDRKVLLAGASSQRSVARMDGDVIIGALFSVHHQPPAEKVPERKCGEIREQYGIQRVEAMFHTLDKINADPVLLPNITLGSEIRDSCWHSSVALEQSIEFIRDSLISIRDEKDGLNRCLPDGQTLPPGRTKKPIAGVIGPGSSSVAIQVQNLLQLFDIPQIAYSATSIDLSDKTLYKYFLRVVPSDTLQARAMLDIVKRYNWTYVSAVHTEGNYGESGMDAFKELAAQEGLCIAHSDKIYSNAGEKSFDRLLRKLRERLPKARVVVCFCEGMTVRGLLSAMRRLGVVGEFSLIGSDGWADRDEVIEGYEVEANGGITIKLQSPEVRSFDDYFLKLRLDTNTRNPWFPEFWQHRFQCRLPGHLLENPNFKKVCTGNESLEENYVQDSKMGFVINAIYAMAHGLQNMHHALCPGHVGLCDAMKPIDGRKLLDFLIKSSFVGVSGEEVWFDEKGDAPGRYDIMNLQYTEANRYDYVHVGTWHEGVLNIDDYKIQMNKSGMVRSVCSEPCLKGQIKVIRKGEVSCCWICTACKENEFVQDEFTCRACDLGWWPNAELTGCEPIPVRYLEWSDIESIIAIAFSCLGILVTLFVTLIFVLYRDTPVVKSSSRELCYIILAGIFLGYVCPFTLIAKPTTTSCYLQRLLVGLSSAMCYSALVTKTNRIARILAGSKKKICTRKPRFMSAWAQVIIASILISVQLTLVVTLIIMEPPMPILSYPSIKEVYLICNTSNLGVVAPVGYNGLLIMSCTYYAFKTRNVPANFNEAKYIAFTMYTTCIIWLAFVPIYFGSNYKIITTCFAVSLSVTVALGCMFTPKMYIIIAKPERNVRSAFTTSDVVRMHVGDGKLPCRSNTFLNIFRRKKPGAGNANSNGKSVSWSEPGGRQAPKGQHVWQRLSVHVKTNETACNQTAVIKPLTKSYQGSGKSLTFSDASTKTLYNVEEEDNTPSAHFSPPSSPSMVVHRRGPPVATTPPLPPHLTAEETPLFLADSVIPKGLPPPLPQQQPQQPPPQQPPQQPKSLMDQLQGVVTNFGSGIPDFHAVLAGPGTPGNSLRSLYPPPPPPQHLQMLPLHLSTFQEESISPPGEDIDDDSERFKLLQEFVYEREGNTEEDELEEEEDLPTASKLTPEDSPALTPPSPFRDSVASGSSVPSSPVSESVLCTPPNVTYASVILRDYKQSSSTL
In general terms: A counterscreen serves to expose hits that act by an unwanted route or on another target.

The next series relates to rat mGluR5. The experiment in a line: calcium fluorescence counterscreen in rat mGluR5/HEK cells. The format is cell-based. The method in brief: as §1
The nature of series [2]: stability in fortified liver microsome preparations. The format is in vitro ADME. The note with it: after 90 minutes, fortified liver microsomes. Background: Liver microsomes are vesicles of endoplasmic reticulum, rich in cytochrome P450 enzymes.

By EC50 is commonly meant the concentration needed to bring the measured effect to its halfway point. A high value points to a less potent agent.

Each structure is given as a SMILES string. Where “and” joins values, the source holds several entries; their conditions need not be identical. Identical values can stand only once. Entries after “also recorded” stand apart in the source; their conditions may differ.

human mGluR4, sequence (Q14833 33-912): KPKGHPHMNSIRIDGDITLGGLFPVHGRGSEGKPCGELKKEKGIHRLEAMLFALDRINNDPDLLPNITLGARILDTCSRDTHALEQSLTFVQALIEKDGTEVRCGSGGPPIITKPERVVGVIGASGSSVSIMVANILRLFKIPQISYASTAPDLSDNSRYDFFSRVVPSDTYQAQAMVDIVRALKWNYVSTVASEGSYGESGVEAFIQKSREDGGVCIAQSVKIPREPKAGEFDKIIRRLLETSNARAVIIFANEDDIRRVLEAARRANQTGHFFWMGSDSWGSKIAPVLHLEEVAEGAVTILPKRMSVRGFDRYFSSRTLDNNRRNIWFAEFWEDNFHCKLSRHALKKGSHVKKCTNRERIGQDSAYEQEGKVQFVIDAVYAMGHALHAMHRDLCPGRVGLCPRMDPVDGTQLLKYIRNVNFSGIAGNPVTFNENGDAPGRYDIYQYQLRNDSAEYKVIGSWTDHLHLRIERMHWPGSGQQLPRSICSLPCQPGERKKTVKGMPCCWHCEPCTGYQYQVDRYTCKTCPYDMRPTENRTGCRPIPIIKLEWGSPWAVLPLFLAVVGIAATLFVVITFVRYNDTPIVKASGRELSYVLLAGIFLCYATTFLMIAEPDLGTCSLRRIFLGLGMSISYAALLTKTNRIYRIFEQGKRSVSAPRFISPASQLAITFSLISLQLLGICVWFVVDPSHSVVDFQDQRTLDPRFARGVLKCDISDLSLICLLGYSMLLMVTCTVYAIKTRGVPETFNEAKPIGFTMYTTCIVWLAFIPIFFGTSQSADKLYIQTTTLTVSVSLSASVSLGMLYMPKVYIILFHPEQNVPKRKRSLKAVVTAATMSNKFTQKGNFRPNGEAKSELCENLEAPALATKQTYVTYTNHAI

For the molecule `O=C(Nc1ccccc1)[C@]12C[C@H]1/C(=N\O)c1ccccc1O2` [(−)-PHCCC, reference compound], the “effect on the glutamate max (maximal response)” value on human mGluR4 (compound at 30 µM) is “elevation in the glutamate max; also recorded: increases maximal response”. In addition, the brain penetration result in series [1] is recorded as “limited brain penetration”.

`N[C@@H](CCP(=O)(O)O)C(=O)O` [L-AP4, L-(+)-2-amino-4-phosphonobutryic acid]: in series [1], the CNS penetration entry is “limited CNS penetration”.

At human mGluR4, `Cc1ccc(-n2ncc3c(N4CCCC(C)C4)ncnc32)c(C)c1` (centres unmarked) [Compound 7, 1-(2,4-dimethylphenyl)-4-(3-methylpiperidin-1-yl)-1H-pyrazolo[3,4-d]pyrimidine] registered an EC50 of around 5 µM. Further, at human mGluR4 (compound at 30 µM), the “effect on the glutamate max (maximal response)” value is “no increase in the glutamate max”. Further, on human mGluR4 (compound at 30 µM, HTS stock of 7), the “Fold shift (leftward shift of the glutamate response curve)” value is 27.2(±8.5) fold and 27.2 fold. Besides, the “potentiation of an EC20 of glutamate in the HTS campaign” value on human mGluR4 (mGluR4/Gqi5 CHO cells, HTS) was “Concentration-dependent potentiation”. For the same molecule, on human mGluR4 (no glutamate), the “effect on mGluR4 in the absence of glutamate” value is given as “does not activate mGluR4”. Also, at rat mGluR1, the “mode of action at mGluR1” value is given as “full antagonist”. In the series on rat mGluR5, the “selectivity versus mGluR5” value was “selective versus mGluR5”. Further, the parent compound remaining in series [2] is 9%.
